# Shown are actives, neighbours in structure and some others; about 2.9% of the full set was active somewhere.
# IMP-1 inh: inhibitors of Pseudomonas aeruginosa IMP-1 metallo-beta-lactamase; purified IMP-1, nitrocefin hydrolysis, epi-absorbance fluorescence; inhibition, % at 5.6 µM; 290,000 tested, 0.45% active; AID 1556;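 active means inhibition above the mean plus 3 SD of all compounds in the same screening run, cut at about 4.5% in these data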;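 further: 0% = IMP-1 with DMSO and 100% = DMSO wells lacking enzyme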
#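 System: Purified recombinant IMP-1 metallo-beta-lactamase enzyme | Measured by: Fluorescence quenching readout, ex 480/em 530 nm | Replication: Singlicate | Incubation: 15 min preincubation plus 25 min reaction at 25 °C | Evaluation: Percent inhibition from optical density relative to buffer-blank wells | Benchmarks: DMSO with and without IMP-1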
# NALP1 yeast inh: inhibitors of NALP1 inflammasome in yeast. inhibition, % at 10 µM. 280,000 tested, 0.61% active. S. cerevisiae NALP1/ASC/caspase-1 growth, X-gal OD620, 72 h; in the data active means inhibition mostly above about 24%, no sharp cut-off; inactive means mostly below about 32%
# VIM-2 inh: blocks Pseudomonas aeruginosa VIM-2 metallo-beta-lactamase. purified VIM-2, nitrocefin hydrolysis, epi-absorbance fluorescence. inhibition, % at 5.6 µM. 290,000 tested, 0.89% active;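 active means inhibition above the mean of all tested compounds plus 3 SD, cutoff set per screening run, cut at about 7.5% in these data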;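 further: red hydrolysis product quenches plate fluorescence so inhibitors raise well fluorescence; 0% = enzyme with DMSO and 100% = DMSO without enzyme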
# SUMO HTRF inh: SUMOylation inhibition; 290,000 tested, 0.36% active; inhibition, % at 35 µM; HTRF SUMOylation assay, SAE1/SAE2 + UBC9, in vitro; P63279; in the data active means inhibition above about 50%, passing the limit was not always enough
# Target sequence (P63279 whole entry, looked up): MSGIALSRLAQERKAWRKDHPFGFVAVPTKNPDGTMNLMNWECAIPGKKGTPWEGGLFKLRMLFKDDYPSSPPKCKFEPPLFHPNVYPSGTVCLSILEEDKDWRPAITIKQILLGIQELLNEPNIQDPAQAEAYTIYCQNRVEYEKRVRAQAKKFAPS
# Mot1-301 SUMO: blocks SUMOylation pathway, rescuing yeast Mot1-301 growth. S. cerevisiae Mot1-301 growth rescue, ATP luminescence, 38.5C; percent above DMSO median, 100 means doubled. growth rescue, % at 18.8 µM. 320,000 tested, 1% active. AID 2716;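 active means every valid replicate shows activation above 250% relative to neutral control wells; inactive means the rest, any valid replicate at or below 250%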;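 further: OY570 slx delta 5 strain wells were the positive control but not used for scaling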
# FID counter: displaces DNA intercalator in HCV helicase counter-screen. DNA fluorescent intercalator displacement, fluorescence. inhibition, % at 7.9 µM. 290,000 tested, 0.17% active. AID 1845; in the data active means inhibition above about 37%;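 further: 0% = vehicle and 100% = reference compound; higher means more ethidium bromide displaced from hairpin DNA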
# * marks the source's active call; other numbers are inactive results; i = inactive; · = no result shown.
SMILES,IMP-1 inh,NALP1 yeast inh,VIM-2 inh,SUMO HTRF inh,Mot1-301 SUMO,FID counter
Cc1cc(=O)oc2c(C)c(OC(C)C(=O)NCCN3CCOCC3)ccc12 (stereo not drawn),-3,0,2,10,0,-8
Cc1cc(=O)n2[nH]c(-c3cccnc3)nc2n1,-1,13,-4,25,8,-5
Cc1cc(NC(=O)CCC(=O)N(Cc2ccccc2)C2(C(=O)NC3CCCCC3)CCCC2)no1,-2,-1,2,22,5,-6
COc1ccc(Cl)cc1C(=O)Nc1nc2ccccc2[nH]1,-2,38*,1,11,-13,-15
c1ccc(COc2cccc(CNCc3cccnc3)c2)cc1,-1,30,-2,16,11,11
COc1cccc(C(=O)NC2CC(C)(C)NC(C)(C)C2)c1OC,16*,9,-2,5,6,-1
Cn1c2ccc(F)cc2c2nnc(SCC(=O)Nc3cccc(O)c3)nc21,1,-4,8.8*,12,5,-9
O=C(CC1Nc2cccc3cccc(c23)NC1=O)Nc1ccc(F)cc1 (stereo not drawn),-2,-14,-1,68*,0,-5
C=CCOc1ccc(C2C(C(=O)c3ccco3)=C(O)C(=O)N2c2nnc(C)s2)cc1 (stereo not drawn),5.2*,-31,4,7,-12,-23
Cc1cccc(OCCCC(=O)Nc2ccc(S(=O)(=O)Nc3nccs3)cc2)c1C,-1,6,-2,15,219,-24
O=[N+]([O-])c1ccc(/C=C/C2=NN(c3ccccc3)C(c3ccco3)C2)o1 (stereo not drawn),5.5*,-6,5,36,·,-4
CC(C)Cn1c(-c2ccc(F)cc2)n[nH]c1=S,0,-15,4,-7,8,-7
C=C1/C(=C\C=C2/CCC[C@]3(C)[C@@H]([C@H](C)/C=C/[C@@H](O)C4CC4)CC[C@@H]23)C[C@@H](O)C[C@@H]1O,·,·,·,·,49,·
Cc1cccc(OCCCC(=O)NNC(=O)c2ccccn2)c1,·,·,·,·,22,·
COc1ccc(CC(=O)NNC(=O)COc2ccc(F)cc2)cc1S(=O)(=O)N1CCOCC1,·,·,·,·,-11,·
Cc1ccc(/C(O)=C2/C(=O)C(=O)N(Cc3cccnc3)C2c2ccccn2)cc1 (stereo not drawn),-3,14,3,11,164,-10
CCn1ncc(C(=O)Nc2cccc(Cl)c2)c1C,0,45*,-3,2,159,0
Cn1c(NCc2cccnc2)nc2c1c(=O)n(Cc1ccccc1F)c(=O)n2C,-3,·,8.3*,-2,-7,-8
Cc1ccccc1C(=O)NC1CCN(C(=O)N(c2ccccc2)c2ccccc2)CC1,4.6*,1,0,15,-1,-36
COc1ccc(C(=O)Nc2cc(C)on2)cc1S(=O)(=O)N1CC(c2ccccc2)CC1=O (stereo not drawn),-1,30,-1,-17,-6,-6
CCOc1ccc(N(Cc2ccc(OC)cc2)C(=O)c2ccco2)cc1,-2,14,-4,-8,17,-37
Cc1ccccc1C(=O)NNC(=O)C1CCN(C(=O)Nc2ccccc2)CC1,·,·,·,·,342*,·
Cc1ccc(S(=O)(=O)N(C)Cc2ccccc2)cc1C(=O)N1CCCCC1,0,20,1,-2,336*,-49
COc1ccccc1N1CCN(CCCCCCOc2ccc(F)cc2)CC1,0,46*,-1,8,-1,13
CC(=O)N1CCN(c2ccc(NC(=O)c3ccc(Cl)c(Cl)c3)cc2)CC1,-3,1,-2,0,2,-18
SMILES,IMP-1 inh,NALP1 yeast inh,VIM-2 inh,SUMO HTRF inh,Mot1-301 SUMO,FID counter
O=C1N=c2ccccc2=C1c1sc(Nc2cccc(O)c2)nc1O,-6,12,-3,-7,18,39*
Cc1cccc(N2C(=O)CC(Sc3ncn[nH]3)C2=O)c1 (stereo not drawn),-2,38*,-3,4,36,-14
COc1ccc(/C=C(/NC(=O)c2ccc(C)cc2)C(=O)N2CCCC2)cc1OC,-2,10,-1,12,-6,-30
O=C(Nc1nc2ccc(SC(F)F)cc2s1)c1ccc(NS(=O)(=O)c2ccc(F)c(F)c2)cc1,-3,34,1,23,622*,12
Nc1ccc2nc(-c3ccccc3)sc2c1,-4,·,-1,57*,65,4
Cn1cc(C2=C(c3ccc(Cl)cc3Cl)C(=O)NC2=O)c2ccccc21,4.9*,-7,3,14,-4,5

# Screening results (PubChem)
